Measured values from ChEMBL document CHEMBL1811799, “Jatrophane diterpenes from Euphorbia esula as antiproliferative agents and potent chemosensitizers to overcome multidrug resistance” (J Nat Prod, 2011).

Assays:
[1] = system: HeLa; assay: Antiproliferative activity against human HeLa cells assessed as growth inhibition at 10 ug/mL after 72 hrs by MTT assay; format: functional; settings: read-out: GI
How it was run: (§1)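 MTT assay on human HeLa, Ishikawa and MCF7 cells seeded at 5000/well and left to attach overnight. Medium was then replaced with medium containing test substances (DMSO stocks, final DMSO up to 0.3%). After 72 h, MTT was added for 4 h, formazan was dissolved in DMSO and absorbance read at 545 nm. Untreated cells served as negative control and cisplatin as positive control. Two plates were run, each with at least five parallel wells.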

[2] = system: Ishikawa; assay: Antiproliferative activity against human Ishikawa cells assessed as growth inhibition at 10 ug/mL after 72 hrs by MTT assay; format: functional; settings: read-out: GI; how it was run: as §1
[3] = system: MCF7; assay: Antiproliferative activity against human MCF7 cells assessed as growth inhibition at 10 ug/mL after 72 hrs by MTT assay; format: functional; settings: MCF7, 72 h, read-out: GI; how it was run: as §1
[4] = system: HeLa; assay: Antiproliferative activity against human HeLa cells assessed as growth inhibition at 30 ug/mL after 72 hrs by MTT assay; format: functional; settings: read-out: GI; how it was run: as §1
[5] = system: Ishikawa; assay: Antiproliferative activity against human Ishikawa cells assessed as growth inhibition at 30 ug/mL after 72 hrs by MTT assay; format: functional; settings: read-out: GI; how it was run: as §1
[6] = system: MCF7; assay: Antiproliferative activity against human MCF7 cells assessed as growth inhibition at 30 ug/mL after 72 hrs by MTT assay; format: functional; settings: MCF7, 72 h, read-out: GI; how it was run: as §1
[7] = target: T1, ATP-dependent translocase ABCB1 (Homo sapiens, UniProt P08183); assay: Inhibition of MDR1-mediated rhodamine 123 uptake expressed in mouse L5178Y cells transfected with pHa MDR1/A assessed as fluorescence activity ratio at 4 ug/mL by flow cytometry relative to untreated control; format: cell-based
How it was run: (§2)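 Mouse L5178 lymphoma cells transfected with pHa MDR1/A retrovirus were kept under 60 ng/mL colchicine, alongside L5178Y parent cells, in McCoy's 5A medium with 10% horse serum. Cells at 2×10^6/mL in serum-free medium were preincubated with compound (4.0 or 40.0 μg/mL, in DMSO) for 10 min at room temperature. Rhodamine 123 was then added (5.2 μM final) for 20 min at 37 °C, and cells were washed and measured by flow cytometry. R compares treated versus untreated MDR cells relative to parental cells. Verapamil served as positive control.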

[8] = target: T1, ATP-dependent translocase ABCB1; assay: Inhibition of MDR1-mediated rhodamine 123 uptake expressed in mouse L5178Y cells transfected with pHa MDR1/A assessed as fluorescence activity ratio at 40 ug/mL by flow cytometry relative to untreated control; format: cell-based; how it was run: as §2

T1 sequence (P08183 whole entry): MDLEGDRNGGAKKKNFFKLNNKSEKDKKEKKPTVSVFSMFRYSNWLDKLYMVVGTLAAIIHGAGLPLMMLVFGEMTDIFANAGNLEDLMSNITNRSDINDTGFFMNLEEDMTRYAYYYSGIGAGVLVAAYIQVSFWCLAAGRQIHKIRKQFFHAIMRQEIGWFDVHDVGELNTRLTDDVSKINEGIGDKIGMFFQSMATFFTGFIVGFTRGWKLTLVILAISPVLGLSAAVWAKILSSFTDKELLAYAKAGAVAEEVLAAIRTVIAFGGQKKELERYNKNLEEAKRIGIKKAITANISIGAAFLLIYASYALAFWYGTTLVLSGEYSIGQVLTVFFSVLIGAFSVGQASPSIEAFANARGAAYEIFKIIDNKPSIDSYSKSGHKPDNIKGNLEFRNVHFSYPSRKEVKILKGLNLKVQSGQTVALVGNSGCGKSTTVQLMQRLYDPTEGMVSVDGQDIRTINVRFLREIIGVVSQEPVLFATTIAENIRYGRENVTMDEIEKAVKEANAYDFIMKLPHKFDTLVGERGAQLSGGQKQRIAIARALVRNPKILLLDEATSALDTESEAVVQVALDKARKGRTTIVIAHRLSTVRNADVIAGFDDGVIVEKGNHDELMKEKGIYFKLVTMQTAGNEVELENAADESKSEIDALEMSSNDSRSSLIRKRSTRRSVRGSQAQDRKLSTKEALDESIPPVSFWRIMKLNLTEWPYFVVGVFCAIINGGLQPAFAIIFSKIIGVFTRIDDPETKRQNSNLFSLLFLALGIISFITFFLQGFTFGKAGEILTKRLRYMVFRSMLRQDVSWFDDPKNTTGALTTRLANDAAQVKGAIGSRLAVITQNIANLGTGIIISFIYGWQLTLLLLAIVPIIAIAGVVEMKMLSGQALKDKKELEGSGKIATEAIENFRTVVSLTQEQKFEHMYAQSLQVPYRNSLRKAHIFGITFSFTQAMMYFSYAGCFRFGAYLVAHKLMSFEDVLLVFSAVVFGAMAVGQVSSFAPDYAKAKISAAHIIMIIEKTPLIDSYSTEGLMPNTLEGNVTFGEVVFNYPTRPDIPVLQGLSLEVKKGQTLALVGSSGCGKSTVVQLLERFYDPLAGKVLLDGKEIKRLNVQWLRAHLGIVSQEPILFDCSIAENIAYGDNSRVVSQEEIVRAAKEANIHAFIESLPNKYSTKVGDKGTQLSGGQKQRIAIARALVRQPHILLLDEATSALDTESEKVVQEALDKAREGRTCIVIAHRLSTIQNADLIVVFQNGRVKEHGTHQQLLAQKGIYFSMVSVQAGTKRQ

Work on `C=C1[C@H](OC(=O)C(C)C)[C@@H](OC(C)=O)[C@@H](OC(C)=O)C(C)(C)[C@@H]2O[C@](O)([C@H](C)[C@@H]2OC(C)=O)[C@@]2(OC(C)=O)C[C@@](C)(OC(C)=O)[C@H](OC(C)=O)[C@@H]2[C@H]1OC(C)=O` yielded an inhibition of growth at 10 µg/mL [1] of 10.6%, an inhibition of growth at 10 µg/mL [2] of 12% and an inhibition of growth at 10 µg/mL [3] of 9.8%. The inhibition of growth at 30 µg/mL [4] was 17.8%, the inhibition of growth at 30 µg/mL [5] was 17.7% and the inhibition of growth at 30 µg/mL [6] was 11.4%. For the same molecule, the Ratio [7] was 1.4 and the Ratio [8] was 1.

Work on `C=C1[C@H](OC(C)=O)C[C@@H](OC(=O)c2cccnc2)C(C)(C)/C=C/[C@@H](C)C(=O)[C@@]2(OC(C)=O)C[C@@](C)(OC(=O)c3cccnc3)[C@H](OC(C)=O)[C@@H]2[C@H]1OC(C)=O` [ESULATIN K] yielded an inhibition of growth at 10 µg/mL [1] of 0.5%, an inhibition of growth at 10 µg/mL [2] of 7.5% and an inhibition of growth at 10 µg/mL [3] of 1.3%. It also gave an inhibition of growth at 30 µg/mL [4] of 0.6%, an inhibition of growth at 30 µg/mL [5] of 0.1% and an inhibition of growth at 30 µg/mL [6] of 21.3%. For the same molecule, the Ratio [7] was 7.2 and the Ratio [8] was 19.8.

Molecule `C=C1[C@H](OC(C)=O)CC(=O)C(C)(C)/C=C/[C@@H](C)C(=O)[C@@]2(OC(C)=O)C[C@@](C)(OC(C)=O)[C@H](OC(C)=O)[C@@H]2[C@H]1OC(C)=O` [ESULATIN B] has an inhibition of growth at 10 µg/mL [1] of 17.3%, an inhibition of growth at 10 µg/mL [2] of 11.6% and an inhibition of growth at 10 µg/mL [3] of 29.9%. For the same molecule, the inhibition of growth at 30 µg/mL [4] was 36.3%, the inhibition of growth at 30 µg/mL [5] was 35% and the inhibition of growth at 30 µg/mL [6] was 43.3%. For the same molecule, the Ratio [7] was 2.6 and the Ratio [8] was 7.8.

In the case of `C=C1[C@H](OC(=O)C(C)C)[C@@H](OC(C)=O)[C@@H](OC(C)=O)C(C)(C)/C=C/[C@@H](C)C(=O)[C@@]2(OC(C)=O)C[C@@](C)(OC(C)=O)[C@H](OC(C)=O)[C@@H]2[C@H]1OC(C)=O`, the inhibition of growth at 10 µg/mL [1] is reported as 2.9%, the inhibition of growth at 10 µg/mL [2] is reported as 21.4% and the inhibition of growth at 10 µg/mL [3] is reported as 8.7%. It also gave an inhibition of growth at 30 µg/mL [4] of 10.9%, an inhibition of growth at 30 µg/mL [5] of 17.1% and an inhibition of growth at 30 µg/mL [6] of 23.3%. The Ratio [7] was 5.5 and the Ratio [8] was 14.8.

`C=C1[C@H](OC(=O)C(C)C)C[C@@H](OC(=O)c2cccnc2)C(C)(C)/C=C/[C@@H](C)C(=O)[C@@]2(OC(C)=O)C[C@H](C)[C@H](OC(C)=O)[C@@H]2[C@H]1OC(C)=O` gave an inhibition of growth at 10 µg/mL [1] of 18.3%, an inhibition of growth at 10 µg/mL [2] of 5.9% and an inhibition of growth at 10 µg/mL [3] of 18.5%. The inhibition of growth at 30 µg/mL [4] was 4.5%, the inhibition of growth at 30 µg/mL [5] was 16.4% and the inhibition of growth at 30 µg/mL [6] was 14.4%. The Ratio [7] was 16.6 and the Ratio [8] was 119.9.

`C=C1[C@H](OC(C)=O)CC(=O)C(C)(C)/C=C/[C@@H](C)C(=O)[C@@]2(OC(C)=O)C[C@@](C)(OC(=O)c3ccccc3)[C@H](OC(C)=O)[C@@H]2[C@H]1OC(C)=O` [ESULATIN I] gave an inhibition of growth at 10 µg/mL [1] of 15.4%, an inhibition of growth at 10 µg/mL [2] of 8% and an inhibition of growth at 10 µg/mL [3] of 12.7%. It also gave an inhibition of growth at 30 µg/mL [4] of 23.8%, an inhibition of growth at 30 µg/mL [5] of 29.4% and an inhibition of growth at 30 µg/mL [6] of 60.1%. The Ratio [7] was 3.9 and the Ratio [8] was 19.9.

`C=C1[C@H](OC(=O)C(C)C)C[C@@H](OC(=O)c2cccnc2)C(C)(C)/C=C/[C@@H](C)C(=O)[C@@]2(OC(C)=O)C[C@@](C)(OC(C)=O)[C@H](OC(C)=O)[C@@H]2[C@H]1OC(C)=O` showed an inhibition of growth at 10 µg/mL [1] of 6.4%, an inhibition of growth at 10 µg/mL [2] of 17.5% and an inhibition of growth at 10 µg/mL [3] of 3.6%. The inhibition of growth at 30 µg/mL [4] was 1.1%, the inhibition of growth at 30 µg/mL [5] was 26.6% and the inhibition of growth at 30 µg/mL [6] was 16.7%. It also gave a Ratio [7] of 23.8 and a Ratio [8] of 36.4.

With `C=C1[C@H](OC(C)=O)C[C@@H](OC(=O)c2cccnc2)C(C)(C)/C=C/[C@@H](C)C(=O)[C@@]2(OC(C)=O)C[C@@](C)(OC(C)=O)[C@H](OC(C)=O)[C@@H]2[C@H]1OC(C)=O` the inhibition of growth at 10 µg/mL [1] was 13.9%, the inhibition of growth at 10 µg/mL [2] was 8.1% and the inhibition of growth at 10 µg/mL [3] was 20.3%. For the same molecule, the inhibition of growth at 30 µg/mL [4] was 17.9%, the inhibition of growth at 30 µg/mL [5] was 13.9% and the inhibition of growth at 30 µg/mL [6] was 36.3%. It also gave a Ratio [7] of 1.7 and a Ratio [8] of 2.3.

Molecule `C=C1/C=C\C(=O)C(C)(C)/C=C/[C@@H](C)C(=O)[C@@]2(OC(C)=O)C[C@@](C)(OC(C)=O)[C@H](OC(C)=O)[C@@H]2[C@H]1OC(C)=O` [ESULATIN E] has an inhibition of growth at 10 µg/mL [1] of 19.5%, an inhibition of growth at 10 µg/mL [2] of 35.6% and an inhibition of growth at 10 µg/mL [3] of 30.4%. The inhibition of growth at 30 µg/mL [4] was 58.1%, the inhibition of growth at 30 µg/mL [5] was 54.1% and the inhibition of growth at 30 µg/mL [6] was 61.4%.

Molecule `C=C1[C@H](OC(=O)C(C)C)CC(=O)C(C)(C)/C=C/[C@@H](C)C(=O)[C@@]2(OC(C)=O)C[C@H](C)[C@H](OC(C)=O)[C@@H]2[C@H]1OC(C)=O` has an inhibition of growth at 10 µg/mL [1] of 19.1%, an inhibition of growth at 10 µg/mL [2] of 18.4% and an inhibition of growth at 10 µg/mL [3] of 46.8%. For the same molecule, the inhibition of growth at 30 µg/mL [4] was 64.5%, the inhibition of growth at 30 µg/mL [5] was 98.4% and the inhibition of growth at 30 µg/mL [6] was 81.4%. The Ratio [7] was 24.9 and the Ratio [8] was 52.5.

`C=C1[C@H](OC(C)=O)C[C@@H](OC(C)=O)C(C)(C)/C=C/[C@@H](C)C(=O)[C@@]2(OC(C)=O)C[C@@](C)(OC(C)=O)[C@H](OC(C)=O)[C@@H]2[C@H]1OC(C)=O` [ESULATIN D] was tested, and the inhibition of growth at 10 µg/mL [1] was 11.4%, the inhibition of growth at 10 µg/mL [2] was 29.4% and the inhibition of growth at 10 µg/mL [3] was 9.5%. It also gave an inhibition of growth at 30 µg/mL [4] of 26.7%, an inhibition of growth at 30 µg/mL [5] of 29.9% and an inhibition of growth at 30 µg/mL [6] of 13.5%. For the same molecule, the Ratio [7] was 4.6 and the Ratio [8] was 15.2.

With `C=C1[C@H](OC(C)=O)C[C@@H](OC(=O)c2cccnc2)[C@](C)(OC(C)=O)C/C=C/[C@@H](C)C(=O)[C@@]2(OC(C)=O)C[C@@](C)(OC(=O)c3cccnc3)[C@H](OC(C)=O)[C@@H]2[C@H]1OC(C)=O` [EUPHOSALICIN] the inhibition of growth at 10 µg/mL [1] was 14.5%, the inhibition of growth at 10 µg/mL [2] was 0.9% and the inhibition of growth at 10 µg/mL [3] was 6.3%. The inhibition of growth at 30 µg/mL [4] was 18.1%, the inhibition of growth at 30 µg/mL [5] was 7.6% and the inhibition of growth at 30 µg/mL [6] was 20%. The Ratio [7] was 1.9 and the Ratio [8] was 12.3.

Work on `CC(=O)O[C@H]1[C@H]2OC(=O)CC[C@](O)([C@@H]1OC(=O)C(C)C)[C@H](OC(C)=O)[C@H]1[C@@H](OC(C)=O)[C@](C)(OC(C)=O)C[C@]1(OC(C)=O)C(=O)[C@H](C)[C@H]1O[C@@H]1C2(C)C` yielded an inhibition of growth at 10 µg/mL [1] of 5.3%, an inhibition of growth at 10 µg/mL [2] of 31.5% and an inhibition of growth at 10 µg/mL [3] of 24.8%. The inhibition of growth at 30 µg/mL [4] was 20.8%, the inhibition of growth at 30 µg/mL [5] was 33% and the inhibition of growth at 30 µg/mL [6] was 29.2%. It also gave a Ratio [7] of 5.9 and a Ratio [8] of 17.5.
